Assay outcomes: PubChem BioAssay, several laboratories
EBNA-1 inh: blocks EBNA-1 binding to DNA; EBNA-1 DNA binding, fluorescence polarization; inhibition, % at 14.8 µM; hit rate 0.34% among 300,000; AID 1950; in the data active = inhibition above about 28%
ZTA DNA inh: counter-screen for EBNA-1 inhibitors: inhibitors of Epstein-Barr virus ZTA; P03206; ZTA-DNA binding, fluorescence polarization; inhibition, % at 11 µM; hit rate 0.15% among 320,000; in the data active = inhibition above about 33%
PREPL inhibitor: inhibits the human prolyl oligopeptidase-like enzyme | Q4J6C6 | recombinant PREPL, fluorescence polarization activity-based probe | inhibition, % at 5.96 µM | hit rate 0.68% among 320,000 | AID 2751; in the data active = inhibition above about 43%;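 note: 0% = enzyme with DMSO and 100% = wells lacking enzyme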
Apaf1 inhib: inhibitors of human Apaf-1 apoptosome; O14727; reconstituted apoptosome caspase-3 activity, DEVD-Rh110 fluorescence; inhibition, % at 20 µM; hit rate 0.71% among 330,000; active = inhibition of at least 40% at 20 µM;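 note: plate controls were DMSO wells for no effect and DEVD-CHO caspase inhibitor wells for full effect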
Target sequence (O14727 whole entry, looked up): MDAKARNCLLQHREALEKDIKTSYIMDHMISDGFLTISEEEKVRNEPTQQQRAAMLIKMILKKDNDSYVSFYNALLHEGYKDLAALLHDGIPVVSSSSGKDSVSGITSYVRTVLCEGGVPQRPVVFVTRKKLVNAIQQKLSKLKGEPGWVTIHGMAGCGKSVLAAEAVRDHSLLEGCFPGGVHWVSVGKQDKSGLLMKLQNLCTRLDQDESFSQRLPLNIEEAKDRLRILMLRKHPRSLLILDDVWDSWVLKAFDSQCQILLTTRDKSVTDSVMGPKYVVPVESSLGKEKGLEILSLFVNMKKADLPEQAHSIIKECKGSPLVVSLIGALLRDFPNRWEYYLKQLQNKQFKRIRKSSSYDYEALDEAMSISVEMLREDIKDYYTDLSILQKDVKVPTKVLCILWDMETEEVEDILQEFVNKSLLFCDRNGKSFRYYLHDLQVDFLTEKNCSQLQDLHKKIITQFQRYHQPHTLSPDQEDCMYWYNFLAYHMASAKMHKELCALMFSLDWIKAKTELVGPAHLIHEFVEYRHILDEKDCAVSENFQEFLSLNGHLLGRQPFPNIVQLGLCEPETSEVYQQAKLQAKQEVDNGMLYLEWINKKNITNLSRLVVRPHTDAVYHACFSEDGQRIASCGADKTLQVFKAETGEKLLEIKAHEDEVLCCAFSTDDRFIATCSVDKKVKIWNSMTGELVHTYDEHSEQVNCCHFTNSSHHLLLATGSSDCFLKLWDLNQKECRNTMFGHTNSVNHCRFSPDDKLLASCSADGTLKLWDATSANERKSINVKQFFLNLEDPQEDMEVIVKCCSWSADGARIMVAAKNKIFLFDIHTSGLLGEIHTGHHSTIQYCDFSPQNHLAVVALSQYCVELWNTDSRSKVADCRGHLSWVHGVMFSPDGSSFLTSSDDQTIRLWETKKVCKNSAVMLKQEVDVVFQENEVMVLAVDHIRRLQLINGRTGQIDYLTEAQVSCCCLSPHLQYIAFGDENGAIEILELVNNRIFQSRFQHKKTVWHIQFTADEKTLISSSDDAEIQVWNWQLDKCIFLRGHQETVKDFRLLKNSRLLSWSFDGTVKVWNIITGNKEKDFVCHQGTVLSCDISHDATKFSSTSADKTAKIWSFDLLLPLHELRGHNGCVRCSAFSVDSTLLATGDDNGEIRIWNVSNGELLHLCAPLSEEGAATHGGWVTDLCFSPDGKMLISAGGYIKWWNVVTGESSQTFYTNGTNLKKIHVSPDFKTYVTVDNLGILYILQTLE
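Material: biochemical Apaf-1 apoptosome reconstitution. Medium: Hepes buffer, pH 7.5. Also added: cytochrome c activation, bis-DEVD rhodamine 110 substrate. Timing: 30 min compound preincubation, 50 min activation, room temperature. Measured by: rhodamine 110 fluorescence at Ex 480/Em 540 nm.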
UBC13 inh: blocks human UBC13 polyubiquitin chain formation; P61088; TR-FRET; inhibition, % at 20 µM; hit rate 0.47% among 330,000; in the data active = inhibition above about 45%, passing the limit was not always enough
Apaf-1 inh conf2: confirmation of Apaf-1 inhibitors; reconstituted apoptosome, caspase-3 DEVD-Rh110 fluorescence; inhibition, % at 20 µM; AID 504614; shares compounds with Apaf1 inhib; hit rate 25% among 1,800;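 active = mean inhibition of at least 40% at 20 µM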;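 note: plate controls were DMSO wells for no effect and DEVD-CHO caspase inhibitor control wells for full effect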
Rh110 interf inh: counter-screen for Apaf-1 inhibitors: fluorescence interference. shares compounds with Apaf1 inhib. Rh110 fluorescence interference, quenched caspase reaction. activation (fluorescence interference), % at 20 µM. 1,800 tested, under 10 active. AID 504615;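 active = signal rise of 40% or more at 20 µM, treated as a fluorescence artifact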
Apaf1 inh interf: shows fluorescence interference in the Apaf-1 inhibitor assay format. AID 588538. IC50, µM. fluorescence interference counterscreen, Apaf-1 assay format. shares compounds with Apaf1 inhib. 460 tested, under 10 active; call rule not given here
* marks the source's active call; other numbers are inactive results; nt = no result given; ! = a repeat was not active. Most compounds without a hit are left out; they make up all but 1.7% or so of the library.

SMILES	EBNA-1 inh	ZTA DNA inh	PREPL inhibitor	Apaf1 inhib	UBC13 inh	Apaf-1 inh conf2	Rh110 interf inh	others
CCCCNC(=O)C(C)N(CCN(C)C)C(=O)CCCN1C(=O)NC(c2ccc([N+](=O)[O-])cc2)C(C(=O)OCc2ccccc2)=C1C (stereo not given)	nt	nt	nt	45.3*	nt	14.0	8.2
Cc1cc(C)cc(NC(=S)Nc2cccc3cnccc23)c1	nt	nt	nt	97.6*	-67.8	16.9	-1.2
CN(C)c1ccnc2c[cH-]cc12.[Fe].c1ccc(-[c-]2[c-](-c3ccccc3)[c-](-c3ccccc3)[c-](-c3ccccc3)[c-]2-c2ccccc2)cc1 (stereo not given)	6.3	9.0	13.1	47.2*!	31.9	3.9	5.4
CCOC(=O)c1[nH]c2ccc(OC)cc2c1NC(=O)c1ccc2c(c1)OCO2	-19.7	3.9	-3.4	5.3	-7.8	nt	nt
Nc1c(N2CCCC2)cc(Cl)c2nonc12	12.1	11.5	34.4	95.7*	-101.0	75.3*	4.1	Apaf1 inh interf=>100
CN(C)CCCNC(=O)C[C@H]1C[C@H](C(=O)N2CCCCC2)[C@@]2(C)c3[nH]c4cc(-c5ccco5)ccc4c3CCN2C1=O	nt	nt	nt	41.9*	nt	5.2	0.9
CCOC(=O)c1nn(-c2ccccc2)c(=O)c2c(N)scc12	-3.8	12.2	5.7	55.5*	-24.1	21.6	1.9
CCOC(=O)C1CCN(C(=O)c2cccc(C(=O)N3CCC(C(=O)OCC)CC3)c2)CC1	-5.4	-14.5	2.3	-3.1	7.0	nt	nt
CCN(C(=O)c1coc(=O)c(Br)c1)c1ccc2c(c1)OCO2	-0.6	-12.8	36.4	59.3*	-15.5	18.0	-0.2
O=C(NCCCN1CCCCCC1)c1cc2c(=O)oc3ccccc3c2s1	11.4	21.2	29.4	40.5*	36.1	11.4	6.0
S=C(Nc1ccc2nsnc2c1)N1CCCC1	-11.8	-3.8	-8.0	98.4*	-26.7	8.4	-0.3
CCOC1(OCC)N=C(N)C2(C#N)C(c3cccc(OC)c3OC)C12C#N (stereo not given)	2.9	-1.8	1.1	-8.7	7.0	nt	nt
O=C(c1ccc2ncsc2c1)N1CCCC(C(F)(F)F)C1 (stereo not given)	-1.6	-9.9	7.0	42.3*	11.2	30.7	5.1
O=C(O)c1ccc(/C=N/Nc2ccc(S(=O)(=O)N3CCCC3)cc2[N+](=O)[O-])cc1	8.1	-8.3	12.5	-5.0	-65.5	nt	nt
Cc1cccc(NC(=O)CN2C(=O)N/C(=C/c3ccc(C)o3)C2=O)c1	-0.5	4.4	-3.8	nt	nt	nt	nt
C/C(=N/NC(=O)Cc1cc(=O)[nH][nH]1)c1ccc([N+](=O)[O-])cc1	6.2	19.1	5.0	54.9*	-4.6	8.5	-5.5
O=c1[nH]nc(CNc2ccc(O)cc2)c2ccccc12	7.4	-1.9	40.6	94.5*	-1.1	4.3	-0.1
COCCCNC(=O)c1cc2cc3cc(OC)ccc3nc2o1	8.4	-1.0	-3.8	0.8	26.0	nt	nt
O=C(O)/C=C/c1cn(Cc2ccccc2)nc1-c1ccccc1	-6.5	-3.4	1.5	-2.2	-3.7	nt	nt
CC1CN(Cc2c(O)ccc3c(=O)c(-c4ccccc4)coc23)CC(C)O1 (stereo not given)	-6.9	-5.1	8.5	-0.5	13.6	nt	nt
C=C(C)CN(CC)c1nc(N)c2c(N)nc3c(c2c1C#N)CC(=O)N3C12CC3CC(CC(C3)C1)C2	-0.9	-14.8	27.6	15.5	-41.6	nt	nt
O=C1C(NS(=O)(=O)c2cccs2)=C(N2CCN(Cc3ccccc3)CC2)C(=O)c2ccccc21	-6.4	-4.2	13.3	51.0*	-44.6	36.9	11.7
NC(=O)C1CCN(C2=C(NS(=O)(=O)c3ccc(Br)cc3)C(=O)c3ccccc3C2=O)CC1	-19.8	6.3	17.6	65.5*	-117.6	48.4*	14.0	Apaf1 inh interf=>100
O=C1C(SCCO)=C(SCCO)C(=O)c2ccccc21	-5.5	-9.0	30.1	96.9*	-124.4	96.2*	0.3	Apaf1 inh interf=>100
c1ccc2c(c1)ncc1cccn12	1.4	-10.6	-1.3	-2.0	8.5	nt	nt
SMILES	EBNA-1 inh	ZTA DNA inh	PREPL inhibitor	Apaf1 inhib	UBC13 inh	Apaf-1 inh conf2	Rh110 interf inh	others
Cc1c(C)c(C)c(C(=O)C2CCN(c3ccc([N+](=O)[O-])cn3)CC2)c(C)c1C	-2.1	-11.2	-7.8	5.0	0.7	nt	nt
CCOc1ccc(NC(=O)CN(C)C(=O)C2COc3ccccc3O2)cc1OCC (stereo not given)	nt	nt	21.3	-0.5	-14.4	nt	nt
Cc1ccc(NCc2nnc(SCCN3CCCCC3)n2CC2CCCO2)cc1Cl (stereo not given)	-1.5	-7.2	36.3	2.0	17.1	nt	nt
COc1ccccc1N1CCN(C(c2cccs2)C(C)NS(=O)(=O)c2ccccc2)CC1 (stereo not given)	-0.7	-11.0	-6.6	55.4*	0.6	46.4*	2.8	Apaf1 inh interf=>100
COc1nc(-c2cccs2)cc(-c2ccc(C)cc2)c1C#N	-11.2	-3.6	4.0	14.4	27.7	nt	nt
COc1ccc(-c2sc3cc4c(cc3c2-c2ccc(OCCN3CCCCC3)cc2)OCO4)cc1	nt	nt	nt	59.4*	nt	6.4	8.7
O=C(NCC(c1ccco1)N1CCCC1)c1cccc(S(=O)(=O)Nc2ccc(Br)cc2)c1 (stereo not given)	0.0	2.8	-0.1	59.4*	37.3	41.5*	9.8	Apaf1 inh interf=>100
CCOc1ccc(S(=O)(=O)NCCC(=O)Nc2nnc(C)s2)cc1	-12.4	0.3	1.1	6.4	-4.6	nt	nt
Cc1cc(C)cc(OCC(=O)OC(C)C(=O)Nc2ccc(Cl)cn2)c1 (stereo not given)	2.7	9.5	5.7	17.5	-1.7	nt	nt
CN1CCc2cccc3c2[C@@H]1Cc1ccc(O)c(O)c1-3	8.0	1.5	14.0	49.9*	7.2	24.7	14.1
C=CCNC(C(=O)Nc1cccc(OC)c1)c1ccccc1 (stereo not given)	-9.9	-8.8	6.7	42.9*	-0.2	-5.6	3.0
O=C(Cc1cccc(C(F)(F)F)c1)OCC(=O)N1CCN(S(=O)(=O)c2ccc(Cl)cc2)CC1	3.5	-0.7	15.6	51.1*	-8.3	27.6	-8.9
CCOCCCNC1=C(Cl)C(=O)c2ccccc2C1=O	6.6	2.8	11.8	47.9*	-229.1	29.7	0.3
CCN(c1ccc(OC)cc1)S(=O)(=O)c1ccc(-c2cc(C)no2)s1	-2.0	5.7	-10.4	12.1	0.5	nt	nt
CCC1CCCCN1S(=O)(=O)c1ccc(C(=O)Nc2nnc(C3=COCCO3)o2)cc1 (stereo not given)	-1.9	3.3	-0.2	10.9	-23.4	nt	nt
O=C1c2ccccc2C(=O)N1CCN1CCOCC1	-3.6	4.7	1.7	-2.8	-4.1	nt	nt
Cc1ccc(-c2nn(C)c(=O)c3ccccc23)cc1CN1CCCCC1	3.9	11.8	0.1	-19.3	0.7	nt	nt
Cc1cccc(NC2=C(NC(=O)c3ccccc3)C(=O)c3ccccc3C2=O)c1	-0.8	3.4	15.5	73.4*	-137.7	58.3*	10.7	Apaf1 inh interf=>100
